# Screens as filed in PubChem.
# ADAM17 inh – inhibits human ADAM17; recombinant ADAM17, EDANS/DABCYL FRET peptide cleavage; AID 720648; 370,000 compounds, 0.83% hits; inhibition, % at 6.95 µM; P78536;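 active means inhibition above the mean of compounds lying between control limits plus 3 SD, set per campaign, cut at about 8.5% in these data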;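 further: 0% = DMSO-only wells as the low control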
# FAS TE block – inhibitors of human fatty acid synthase thioesterase domain; P49327; recombinant FAS-TE, OMFH fluorogenic substrate, fluorescence endpoint; inhibition, % at 15 µM; 360,000 compounds, 0.67% hits;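 active means compounds whose normalised, plate-corrected inhibition of enzyme fluorescence in the single-dose primary screen is 50% or more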;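 further: 0% = DMSO with enzyme and 100% = substrate without enzyme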
# CaV13 FRET inh – Primary screen for inhibitors of IQ motif and Ca2+-dependent inactivation inhibitor domain binding in CACNA1D, Förster resonance energy transfer in living cells, …; HEK cells, CFP/YFP FRET ICDI-IQ, plate reader, 10 min; percent FRET-ratio fall versus neutral wells; inhibition, % at 12.3 µM; 340,000 compounds, 0.098% hits;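 active means mean replicate inhibition of at least 30% and at least 1% of replicates passing that level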;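 further: 0% = median of the neutral control wells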
# Arr AP2 block – inhibitors of human beta-arrestin and AP2 interaction. FITC-arrestin peptide / GST-AP2 beads, flow cytometry; AP2 beta2 appendage carries R879A mutation. inhibition, % at 10 µM. 340,000 compounds, 0.31% hits. AID 504490;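 active means inhibition above a set limit, near 3 SD of compounds lacking own fluorescence, cut at about 54% in these data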;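 further: plate controls were DMSO wells for no effect and 5 µM unlabelled arrestin peptide for full effect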
#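 System: GST-AP2 R879A glutathione beads | Also added: FITC-arrestin peptide, 50 nM | Times: 12 min plus 1 h, RT | Signal: Bead flow cytometry, FITC channel | Buffer or medium: PBS with 0.05% Tween 20 and 0.1% BSA | Read-out basis: Percent drop in bead-associated FITC signal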
# ADAM10 inh – inhibits human ADAM10; O14672; recombinant ADAM10, EDANS/DABCYL FRET peptide cleavage, 3 h; AID 720582; 370,000 compounds, 0.62% hits; inhibition, % at 7 µM;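 active means inhibition above a per-campaign cutoff equal to the mean of compounds falling between control-based bounds plus 3 SD, cut at about 20% in these data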;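 further: 0% = DMSO wells while the 100% control is not disclosed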
# CendR NRP1 mod – alters CendR peptide binding to human NRP-1; O14786; FAM-RPARPAR peptide binding to NRP-1, fluorescence polarization; inhibition, % at 25 µM; 360,000 compounds, 0.85% hits; AID 602438;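 active means inhibition or corrected inhibition above about 18%, plus a signal ratio from 0.5 to 1.5, limit read from the data, passing the limit was not always enough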
# Target sequence (O14786 whole entry, looked up): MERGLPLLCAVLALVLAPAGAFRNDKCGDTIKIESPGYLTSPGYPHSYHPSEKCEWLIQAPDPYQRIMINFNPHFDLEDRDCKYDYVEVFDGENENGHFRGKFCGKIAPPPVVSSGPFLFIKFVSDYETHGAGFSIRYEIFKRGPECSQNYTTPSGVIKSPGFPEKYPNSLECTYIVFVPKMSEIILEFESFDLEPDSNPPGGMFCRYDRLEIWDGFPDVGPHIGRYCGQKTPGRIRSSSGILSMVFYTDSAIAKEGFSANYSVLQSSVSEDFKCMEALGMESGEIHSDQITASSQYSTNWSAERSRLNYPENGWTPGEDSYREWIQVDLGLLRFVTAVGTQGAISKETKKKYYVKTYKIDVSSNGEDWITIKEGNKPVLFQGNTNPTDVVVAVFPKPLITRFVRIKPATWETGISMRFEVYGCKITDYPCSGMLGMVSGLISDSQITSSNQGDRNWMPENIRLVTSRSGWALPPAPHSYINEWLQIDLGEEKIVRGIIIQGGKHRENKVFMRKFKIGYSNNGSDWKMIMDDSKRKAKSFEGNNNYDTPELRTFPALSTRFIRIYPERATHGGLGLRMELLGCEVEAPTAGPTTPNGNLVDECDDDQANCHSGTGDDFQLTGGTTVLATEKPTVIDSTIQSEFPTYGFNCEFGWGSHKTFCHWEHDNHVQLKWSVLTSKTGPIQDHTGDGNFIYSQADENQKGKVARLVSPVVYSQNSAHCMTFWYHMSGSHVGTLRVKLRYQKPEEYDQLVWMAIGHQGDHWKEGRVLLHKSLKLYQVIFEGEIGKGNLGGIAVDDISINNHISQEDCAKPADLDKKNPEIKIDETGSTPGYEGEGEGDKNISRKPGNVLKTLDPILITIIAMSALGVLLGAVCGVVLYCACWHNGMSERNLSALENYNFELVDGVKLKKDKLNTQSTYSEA
# FAS-TE conf – FAS thioesterase (human) inhibition, confirmation | recombinant FAS-TE, OMFH fluorogenic substrate, fluorescence | 2,300 compounds, 45% hits | shares compounds with FAS TE block | inhibition, % at 15 µM;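 active means compounds inhibiting the enzyme by at least 50% at 15 µM in any one of the replicates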;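 further: 0% = enzyme with DMSO only and 100% = wells lacking enzyme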
# Active calls of the source: *; . = no result shown. Hits are enriched below; roughly 2.9% of the tested compounds scored in any of these assays.
SMILES,ADAM17 inh,FAS TE block,CaV13 FRET inh,Arr AP2 block,ADAM10 inh,CendR NRP1 mod,FAS-TE conf
C=CC[C@@H]1NN2C(=O)[C@@H](CCCC)[C@@H]3c4cc5ccccc5cc4C=NN3[C@@H]2c2cc3ccccc3cc21,-2.1,.,.,.,-13.0,.,.
Cc1cc2nc(/N=C(\N)NC(=O)N3c4ccccc4Sc4ccccc43)nc(C)c2cc1C,-14.0,61.6*,-4.3,3.5,-38.1,-2.7,14.4
O=C(Nc1ccccc1OC(=O)c1ccccc1)c1ccccc1,1.1,0.2,.,25.7,-8.1,-46.6,.
COC(=O)c1cc(C(=O)OCC(=O)NCc2cccs2)cc([N+](=O)[O-])c1,-5.4,64.3*,-6.5,4.5,-2.3,6.6,45.3
NS(=O)(=O)c1cc(C(=O)OCC(=O)c2ccc3c(c2)OCCO3)ccc1Cl,2.4,5.1,-2.5,-3.2,4.2,-17.0,.
CCCCOc1ccc(S(=O)(=O)N2CCN(c3ccc(N4CCN(CC)CC4)nn3)CC2)cc1,-19.9,59.8*,-6.1,4.2,-78.0,4.3,29.2
N#Cc1ccc(CSc2nnc(-c3ccccn3)n2-c2ccccc2)cc1,0.7,-7.6,-6.2,12.1,-14.9,-3.2,.
COc1ccc(C(=O)N2CCCC(c3cc(C(=O)NCc4ccccc4)no3)C2)cc1 (centres undefined),-2.4,-1.7,-5.7,.,-11.9,-0.8,.
COc1ccc(C2CC(c3cccs3)=NN2C(=O)CSc2nc(=O)n3cc(C)ccc3n2)cc1 (centres undefined),0.7,52.9*,-5.3,-9.3,-3.7,-25.8,3.6
CC(C)C[C@H](NC(=O)c1nc[nH]c1C(=O)N[C@@H](CC(C)C)C(=O)OC(C)(C)C)C(=O)OCc1ccccc1,1.8,.,-7.4,.,5.9,.,.
N#Cc1ccccc1Sc1ccccc1C(=O)Nc1ccc2ccccc2c1,8.6*,59.5*,-3.9,-0.3,17.1,0.9,37.5
O=C(C=Cc1ccc2c(c1)OCO2)c1ccccc1,-0.6,-3.4,-5.6,10.0,-7.8,-8.4,.
COc1ccccc1NS(=O)(=O)c1ccc(N/N=C/C=C/c2ccccc2[N+](=O)[O-])c([N+](=O)[O-])c1,0.5,60.6*,-4.9,-2.5,-1.4,28.8*,-0.4
CCn1c(=N)c(S(=O)(=O)c2ccc(C)cc2)cc2c(=O)n3ccccc3nc21,-48.7,.,1.9,.,-133.5,.,.
Cc1ccc(S(=O)(=O)N2CCC(c3nc4ccccc4o3)CC2)s1,5.8,.,.,.,8.2,.,.
CCCCc1ccc(C2C3=C(CC(C)(C)CC3=O)NC3=C2C(=O)c2ccccc23)cc1 (centres undefined),-3.3,63.4*,-4.7,13.1,-5.6,-10.7,11.1
CCOc1ccc(-n2c(SCC(=O)Nc3ccc(S(=O)(=O)Nc4cc(C)nc(C)n4)cc3)nnc2-c2ccc(OC)cc2)cc1,2.5,.,.,.,0.9,.,.
CSCCC(NC(=O)C12CC3CC(CC(C3)C1)C2)C(=O)OCC(=O)c1ccc(Cl)cc1 (centres undefined),-3.0,16.2,.,2.7,4.9,-0.6,.
O=C(CN1C(=O)c2cccc([N+](=O)[O-])c2C1=O)N1CCc2ccccc2C1,-0.1,58.9*,-4.5,.,2.6,-1.6,65.0*
O=c1[nH][nH]c2c1[C@H](c1ccc(Cl)cc1)O[C@H](C1CCCCC1)C2,-3.0,-72.1,-5.5,.,0.4,-8.0,.
O=C(NNS(=O)(=O)c1ccc([N+](=O)[O-])cc1)c1ccc([N+](=O)[O-])cc1,-2.8,73.6*,-20.7,3.2,2.5,-8.5,77.1*
CCSc1nc2ccccc2n1Cc1cccc([N+](=O)[O-])c1,-3.8,58.7*,-2.8,-11.4,3.8,22.6*,19.7
COc1ccc(Cl)cc1NC(=O)COc1cccc(-n2cnnn2)c1,-1.4,14.8,-5.2,-7.1,3.3,6.9,.
CC(C)(C)N1C(=O)[C@H]2[C@@H](c3ccc(Br)cc3)N3C(=O)N(c4ccccc4)C(=O)[C@@]3(Cc3ccccc3)[C@H]2C1=O,0.2,87.0*,-4.2,2.0,1.9,-1.1,2.4
C=C1CCN([C@@H](CC(C)C)C(=O)NCc2ccc(Cl)cc2)S(=O)(=O)c2ccccc21,5.6,22.4,-8.2,11.3,6.6,17.8,.
SMILES,ADAM17 inh,FAS TE block,CaV13 FRET inh,Arr AP2 block,ADAM10 inh,CendR NRP1 mod,FAS-TE conf
COc1ccc(-c2nnn3c2Cn2c4ccccc4c(=O)n2[C@@H](C)C3)cc1,-64.8,.,.,.,-219.6,.,.
Cc1cccc(C)c1NC(=O)CNC(=O)Cc1c[nH]c2ccccc12,-3.7,-4.5,-5.5,-12.8,1.6,-0.9,.
Cc1ccc(N2C(=O)N3[C@H](c4ccc(Cl)cc4)[C@@H]4C(=O)N(C5CCCCC5)C(=O)[C@@H]4[C@]3(Cc3ccccc3)C2=O)cc1,-4.6,93.0*,-10.4,27.3,7.8,20.2,37.5
COc1ccc(-c2c([C@H]3[C@H]4C=CC[C@@H](C)[C@@H]4C(=O)N3Cc3ccccc3)ccc3ccccc23)cc1OC,-1.9,54.7*,-6.3,12.4,8.0,20.9,13.6
CCC1CCCCN1S(=O)(=O)c1ccc(NC(=O)c2nc(S(C)(=O)=O)ncc2Cl)cc1 (centres undefined),-4.3,59.6*,-14.5,-15.9,-7.9,11.1,65.8*
COc1ccc(-c2csc3nc(-c4ccccc4OC)oc(=O)c23)cc1,1.0,62.8*,-6.1,-1.6,2.2,-1.9,42.3
COc1cc(CNc2nc(C)c([N+](=O)[O-])c(C)c2C#N)cc(OC)c1OC,-1.0,54.9*,-2.1,10.8,-0.8,9.5,58.8*
Cc1nn(-c2ccccc2)c(N2CCCC2)c1/C=N/Nc1ccc(S(=O)(=O)Nc2ccccc2)cc1[N+](=O)[O-],-1.1,52.7*,-16.9,1.2,4.6,-6.7,4.8
COc1ccc(OC)c(/C=C2\N=C(c3ccccc3)OC2=O)c1,-4.5,60.8*,-19.8,-4.3,-10.0,126.2,-37.6
O=C(O)C1(Nc2ccc(Br)cc2)CCCC1,-8.2,-8.8,-5.2,20.6,-2.1,-7.7,.
CC(C)(C)c1nc2scc(-c3ccc(Cl)cc3)c2c(=O)o1,5.1,-2.0,-4.6,-2.4,-10.1,-8.1,.
COc1cc(OC)c2c(-c3ccccc3)cc(=O)oc2c1C(CC(=O)N1CCN(c2ccccc2)CC1)c1ccc(N(C)C)cc1 (centres undefined),1.0,69.5*,-9.6,1.6,10.9,21.4,14.4
CN(CCO)c1cc(Sc2nc3ccccc3s2)c2nonc2c1[N+](=O)[O-],2.9,74.1*,-9.6,11.8,14.3,-3.3,74.2*
COC(=O)[C@]12C[C@H](CC(=O)NCc3ccc(C)o3)C(=O)N(CCc3ccc(OC)c(OC)c3)C1=C[C@H](COCc1ccccc1)O[C@@H]2C,-2.0,.,.,.,3.9,.,.
